Active and inactive are the calls of the source. No cut-off for these calls is given here.
What was measured:
[1] = molecular target: Vascular endothelial growth factor receptor 3 (Homo sapiens, UniProt P35916); assay: Inhibition of human recombinant GST-fused VEGFR3 kinase domain transphosphorylation expressed in baculovirus expression system using poly-Glu-Tyr (4:1) as substrate measured after 10 mins in presence of gamma-[33P]-ATP by scintillation counting analysis
Procedure, shortened: (§1)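 GST-fused kinase domains were expressed in baculovirus and purified on glutathione-Sepharose. 10 min at ambient temperature, stopped with EDTA. Filter binding and scintillation counting. IC50 by linear regression of percent inhibition.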

[2] = molecular target: Vascular endothelial growth factor receptor 1 (Homo sapiens, UniProt P17948); assay: Inhibition of human recombinant GST-fused VEGFR1 kinase domain transphosphorylation expressed in baculovirus expression system using poly-Glu-Tyr (4:1) as substrate measured after 10 mins in presence of gamma-[33P]-ATP by scintillation counting analysis; procedure, shortened: as §1
[3] = Toxicity in C57BL/6jNpa mouse harbouring mouse B16-BL6 cells assessed as effect on animal well-being at 3 mg/kg, po qd administered started on day 7 post implantation measured after 21 days; format: organism-based; conditions: in vivo, 504 h, time 7-21 day
Procedure, shortened: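 Female C57BL/6JNpa mice received 50000 B16/BL6 cells intradermally in both ear pinnae. Randomized on day 7 into groups of 5–6, then dosed 3 mg/kg p.o. daily in PEG200/PEG300 for 14 days. Behavior and well-being were observed. On day 21, blood was analysed for platelet, red and white cell counts and hematocrit.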

BaF3 [4] = assay: Antiproliferative activity against mouse BaF3 cells expressing FLT3-ITD assessed as cell growth inhibition measured after 72 hrs by Alamar Blue assay; conditions: BaF3, 72 h
BaF3 [5] = assay: Antiproliferative activity against mouse BaF3 cells expressing Tel-IGF-1R assessed as cell growth inhibition measured after 72 hrs by Alamar Blue assay; conditions: BaF3, 72 h
B16-BL6 [6] = assay: Antitumor activity against mouse B16-BL6 cells implanted in C57BL/6jNpa mouse assessed as reduction in TIE-2 levels metastases lysate of at 3 mg/kg, po qd administered started on day 7 post implantation measured after 21 days by ELISA analysis; format: functional, organism-based; conditions: time 7-21 day
Procedure, shortened: (§2)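 Female C57BL/6JNpa mice, 50000 B16/BL6 cells intradermally in both ear pinnae; primary tumor area (mm²) imaged days 7, 14, 21; randomized day 7 into groups of 5-6, oral dosing in PEG200 or PEG300 vehicle daily (or every 2 days) for 14 days; day 21 cervical lymph nodes weighed, metastasis lysates assayed for TIE-2 by ELISA; T/C ratios.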

BaF3 [7] = assay: Antiproliferative activity against mouse BaF3 cells assessed as cell growth inhibition measured after 72 hrs by Alamar Blue assay; conditions: BaF3, 72 h
[8] = Half life in Sprague-Dawley rat at 50 mg/kg, po measured upto 24 hrs by HPLC/UV analysis; format: ADME, organism-based; conditions: in vivo
Procedure, shortened: (§3)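 Female Sprague Dawley rats, 8 weeks old, catheterized. Oral suspension in 0.5 % carboxymethyl cellulose at 50 mg/kg, n=3. Bioavailability taken against 3 mg/kg iv. Plasma sampled 5 min–24 h. Cmax and AUC(0–∞) dose-normalized.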

[9] = Oral bioavailability in Sprague-Dawley rat at 50 mg/kg measured upto 24 hrs by HPLC/UV analysis; format: ADME, organism-based; conditions: in vivo; procedure, shortened: as §3
Mus musculus [10] = assay: Protection against VEGF-induced vessel extravasation in FVB mouse at 3 mg/kg pre-administrated for 2 to 48 hrs followed by evans-blue administration for 30 mins and measured 30 mins after dog VEGF164 addition; format: functional, organism-based; conditions: time 3-49 hrs
Procedure, shortened: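 Female FVB mice (18–20 g), 3–4 per group. Oral 3 mg/kg at 48, 24 or 8 h before sacrifice. Evans blue 0.5 % (200 µl) given i.v. in the tail vein. 30 min later, 2 µL dog VEGF164 (10 ng/µL) injected intradermally into the ear pinna. Dye extravasation quantified by a computer-assisted system.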

Mus musculus [11] = assay: Anti-angiogenesis activity in FVB mouse model assessed as inhibition of VEGF-induced tissue TIE-2 level at 0.3 mg/kg, po qd treated for 4 to 6 hrs prior to chamber implantation and continuing for 4 days measured after 24 hrs post last dose by ELISA analysis; format: functional, organism-based; conditions: time 5.0 day
Procedure, shortened: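 Female FVB mice (18-20 g), porous chambers with VEGF (2 μg/mL) in 0.8 % w/v agar containing heparin 20 U/mL implanted s.c. in flank; compound p.o. once daily in 100 % PEG200 (5 mL/kg) from 4-6 h before implantation for 4 days; tissue removed 24 h after last dose, weighed, lysate assayed for TIE-2 by sandwich ELISA; n=6 per dose, mean ± SEM.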

B16-BL6 [12] = assay: Antitumor activity against mouse B16-BL6 cells implanted in C57BL/6jNpa mouse assessed as metastatic tumor growth inhibition at 3 mg/kg, po qd administered started on day 7 post implantation measured after 21 days relative to control; format: functional; conditions: time 7-21 day, read-out: TGI; procedure, shortened: as §2
B16-BL6 [13] = assay: Antitumor activity against mouse B16-BL6 cells implanted in C57BL/6jNpa mouse assessed as primary tumor growth inhibition at 3 mg/kg, po qd administered started on day 7 post implantation measured after 21 days relative to control; format: functional; conditions: time 7-21 day, read-out: TGI; procedure, shortened: as §2
[14] = Toxicity in C57BL/6jNpa mouse harbouring mouse B16-BL6 cells assessed as effect on body weight at 3 mg/kg, po qd administered started on day 7 post implantation measured after 21 days; format: organism-based; conditions: in vivo, 504 h, time 7-21 day
Procedure, shortened: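 B16/BL6 melanoma cells (50000) injected intradermally into dorsal pinna of both ears of female mice (18–20 g). Randomized on day 7 into groups of 5-6 by primary tumor size, then dosed orally once daily for 14 days in PEG300 or PEG200. Sacrificed day 21; blood analysed directly for platelets, red and white cell counts, hematocrit. Body and spleen weight recorded versus healthy naive mouse.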

B16-BL6 [15] = assay: Antitumor activity against mouse B16-BL6 cells implanted in C57BL/6jNpa mouse assessed as primary tumor growth inhibition by measuring T/C ratio at 3 mg/kg, po qd administered started on day 7 post implantation measured after 21 days; format: functional; conditions: time 7-21 day; procedure, shortened: as §2
B16-BL6 [16] = assay: Antitumor activity against mouse B16-BL6 cells implanted in C57BL/6jNpa mouse assessed as metastatic tumor growth inhibition by measuring T/C ratio at 3 mg/kg, po qd administered started on day 7 post implantation measured after 21 days; format: functional; conditions: time 7-21 day; procedure, shortened: as §2
[17] = molecular target: Proto-oncogene tyrosine-protein kinase receptor Ret (Homo sapiens, UniProt P07949); assay: Inhibition of human recombinant GST-fused RET expressed in baculovirus expression system using poly-Glu-Tyr (4:1) as substrate measured after 10 mins in presence of gamma-[33P]-ATP by scintillation counting analysis; procedure, shortened: as §1
[18] = molecular target: Serine/threonine-protein kinase B-raf (Homo sapiens) (UniProt P15056); assay: Inhibition of human recombinant GST-fused BRAF expressed in baculovirus expression system using poly-Glu-Tyr (4:1) as substrate measured after 10 mins in presence of gamma-[33P]-ATP by scintillation counting analysis; procedure, shortened: as §1
[19] = molecular target: Epidermal growth factor receptor (Homo sapiens, UniProt P00533); assay: Inhibition of EGFR (unknown origin) autophosphorylation expressed in human A-431 cells by ELISA-based assay; format: cell-based
Procedure, shortened: (§4)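 Cells were stimulated with the respective ligand. Receptor tyrosine kinase autophosphorylation in the presence of compound was quantified by ELISA.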

[20] = molecular target: Insulin-like growth factor 1 receptor (Homo sapiens, UniProt P08069); assay: Inhibition of IGF1R (unknown origin) autophosphorylation expressed in […] by ELISA-based assay; format: cell-based; procedure, shortened: as §4
Insulin-like growth factor 1 receptor, sequence (P08069 31-736 limits assumed): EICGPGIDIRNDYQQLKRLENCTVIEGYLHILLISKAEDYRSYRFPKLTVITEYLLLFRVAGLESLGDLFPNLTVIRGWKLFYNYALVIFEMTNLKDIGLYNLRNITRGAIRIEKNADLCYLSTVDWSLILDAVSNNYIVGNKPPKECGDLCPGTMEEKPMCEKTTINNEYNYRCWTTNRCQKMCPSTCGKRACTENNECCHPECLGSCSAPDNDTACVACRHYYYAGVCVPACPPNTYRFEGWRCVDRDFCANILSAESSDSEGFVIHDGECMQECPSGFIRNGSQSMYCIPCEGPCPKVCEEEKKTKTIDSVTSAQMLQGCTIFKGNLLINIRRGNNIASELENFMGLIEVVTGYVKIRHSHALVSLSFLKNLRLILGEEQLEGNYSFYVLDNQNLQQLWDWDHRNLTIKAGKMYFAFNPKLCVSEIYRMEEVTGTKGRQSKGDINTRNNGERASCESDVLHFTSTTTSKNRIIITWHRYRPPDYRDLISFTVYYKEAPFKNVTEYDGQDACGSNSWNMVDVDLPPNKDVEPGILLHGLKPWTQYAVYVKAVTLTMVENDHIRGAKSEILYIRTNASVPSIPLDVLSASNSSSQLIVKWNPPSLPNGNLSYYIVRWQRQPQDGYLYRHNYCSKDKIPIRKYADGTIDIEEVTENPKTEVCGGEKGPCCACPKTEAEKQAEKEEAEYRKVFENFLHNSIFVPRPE
Insulin-like growth factor 1 receptor, sequence (P08069 741-1367 limits assumed): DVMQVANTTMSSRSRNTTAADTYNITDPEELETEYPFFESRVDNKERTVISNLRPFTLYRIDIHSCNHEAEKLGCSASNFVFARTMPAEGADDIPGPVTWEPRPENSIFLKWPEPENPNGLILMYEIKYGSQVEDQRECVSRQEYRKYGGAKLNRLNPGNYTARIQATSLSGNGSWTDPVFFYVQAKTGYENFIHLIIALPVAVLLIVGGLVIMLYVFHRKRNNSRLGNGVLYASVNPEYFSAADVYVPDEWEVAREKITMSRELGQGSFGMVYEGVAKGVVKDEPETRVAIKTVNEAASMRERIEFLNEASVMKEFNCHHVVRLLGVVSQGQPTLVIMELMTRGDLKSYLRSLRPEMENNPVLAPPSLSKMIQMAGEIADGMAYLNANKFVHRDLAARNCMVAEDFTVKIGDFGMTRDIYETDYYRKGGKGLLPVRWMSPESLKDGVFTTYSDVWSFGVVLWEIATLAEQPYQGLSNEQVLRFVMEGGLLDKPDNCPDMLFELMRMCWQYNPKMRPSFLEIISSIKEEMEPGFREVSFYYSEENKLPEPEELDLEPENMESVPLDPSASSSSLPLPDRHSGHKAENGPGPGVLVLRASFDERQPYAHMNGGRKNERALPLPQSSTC

Vascular endothelial growth factor receptor 1, sequence (P17948 whole entry, the tested form may be a part): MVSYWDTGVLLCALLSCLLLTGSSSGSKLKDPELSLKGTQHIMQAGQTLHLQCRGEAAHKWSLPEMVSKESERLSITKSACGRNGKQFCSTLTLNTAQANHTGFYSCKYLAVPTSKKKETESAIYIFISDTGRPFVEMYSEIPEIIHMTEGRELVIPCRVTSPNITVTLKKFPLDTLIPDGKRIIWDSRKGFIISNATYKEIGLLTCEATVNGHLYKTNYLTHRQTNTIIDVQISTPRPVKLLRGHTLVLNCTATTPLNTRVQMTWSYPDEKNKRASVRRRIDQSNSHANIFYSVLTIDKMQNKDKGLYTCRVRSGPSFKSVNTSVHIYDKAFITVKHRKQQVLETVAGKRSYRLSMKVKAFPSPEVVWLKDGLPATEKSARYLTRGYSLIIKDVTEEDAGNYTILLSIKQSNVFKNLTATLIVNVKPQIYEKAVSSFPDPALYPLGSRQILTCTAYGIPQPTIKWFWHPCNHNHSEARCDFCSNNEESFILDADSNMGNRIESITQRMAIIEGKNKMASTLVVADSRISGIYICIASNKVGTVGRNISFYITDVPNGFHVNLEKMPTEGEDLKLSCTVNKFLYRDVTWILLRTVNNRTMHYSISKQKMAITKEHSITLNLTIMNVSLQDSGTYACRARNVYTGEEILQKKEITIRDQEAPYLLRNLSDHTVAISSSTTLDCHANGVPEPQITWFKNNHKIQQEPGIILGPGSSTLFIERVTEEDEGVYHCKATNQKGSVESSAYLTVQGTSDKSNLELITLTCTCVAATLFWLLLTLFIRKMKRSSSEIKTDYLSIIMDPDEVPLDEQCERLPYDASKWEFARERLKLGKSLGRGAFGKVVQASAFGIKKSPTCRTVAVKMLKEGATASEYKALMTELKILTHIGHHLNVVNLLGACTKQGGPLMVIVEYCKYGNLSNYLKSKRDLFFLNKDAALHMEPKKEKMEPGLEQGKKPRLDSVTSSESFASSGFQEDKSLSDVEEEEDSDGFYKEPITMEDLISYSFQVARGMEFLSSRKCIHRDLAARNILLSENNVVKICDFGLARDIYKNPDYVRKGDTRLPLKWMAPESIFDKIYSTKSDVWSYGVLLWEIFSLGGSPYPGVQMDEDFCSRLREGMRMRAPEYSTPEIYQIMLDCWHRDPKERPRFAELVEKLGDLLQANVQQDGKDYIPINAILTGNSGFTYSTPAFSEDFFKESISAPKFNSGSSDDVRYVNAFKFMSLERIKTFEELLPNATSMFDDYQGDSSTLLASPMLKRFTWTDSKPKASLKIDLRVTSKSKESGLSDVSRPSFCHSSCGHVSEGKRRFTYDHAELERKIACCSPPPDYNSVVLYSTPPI
Vascular endothelial growth factor receptor 3, sequence (P35916 whole entry, the tested form may be a part): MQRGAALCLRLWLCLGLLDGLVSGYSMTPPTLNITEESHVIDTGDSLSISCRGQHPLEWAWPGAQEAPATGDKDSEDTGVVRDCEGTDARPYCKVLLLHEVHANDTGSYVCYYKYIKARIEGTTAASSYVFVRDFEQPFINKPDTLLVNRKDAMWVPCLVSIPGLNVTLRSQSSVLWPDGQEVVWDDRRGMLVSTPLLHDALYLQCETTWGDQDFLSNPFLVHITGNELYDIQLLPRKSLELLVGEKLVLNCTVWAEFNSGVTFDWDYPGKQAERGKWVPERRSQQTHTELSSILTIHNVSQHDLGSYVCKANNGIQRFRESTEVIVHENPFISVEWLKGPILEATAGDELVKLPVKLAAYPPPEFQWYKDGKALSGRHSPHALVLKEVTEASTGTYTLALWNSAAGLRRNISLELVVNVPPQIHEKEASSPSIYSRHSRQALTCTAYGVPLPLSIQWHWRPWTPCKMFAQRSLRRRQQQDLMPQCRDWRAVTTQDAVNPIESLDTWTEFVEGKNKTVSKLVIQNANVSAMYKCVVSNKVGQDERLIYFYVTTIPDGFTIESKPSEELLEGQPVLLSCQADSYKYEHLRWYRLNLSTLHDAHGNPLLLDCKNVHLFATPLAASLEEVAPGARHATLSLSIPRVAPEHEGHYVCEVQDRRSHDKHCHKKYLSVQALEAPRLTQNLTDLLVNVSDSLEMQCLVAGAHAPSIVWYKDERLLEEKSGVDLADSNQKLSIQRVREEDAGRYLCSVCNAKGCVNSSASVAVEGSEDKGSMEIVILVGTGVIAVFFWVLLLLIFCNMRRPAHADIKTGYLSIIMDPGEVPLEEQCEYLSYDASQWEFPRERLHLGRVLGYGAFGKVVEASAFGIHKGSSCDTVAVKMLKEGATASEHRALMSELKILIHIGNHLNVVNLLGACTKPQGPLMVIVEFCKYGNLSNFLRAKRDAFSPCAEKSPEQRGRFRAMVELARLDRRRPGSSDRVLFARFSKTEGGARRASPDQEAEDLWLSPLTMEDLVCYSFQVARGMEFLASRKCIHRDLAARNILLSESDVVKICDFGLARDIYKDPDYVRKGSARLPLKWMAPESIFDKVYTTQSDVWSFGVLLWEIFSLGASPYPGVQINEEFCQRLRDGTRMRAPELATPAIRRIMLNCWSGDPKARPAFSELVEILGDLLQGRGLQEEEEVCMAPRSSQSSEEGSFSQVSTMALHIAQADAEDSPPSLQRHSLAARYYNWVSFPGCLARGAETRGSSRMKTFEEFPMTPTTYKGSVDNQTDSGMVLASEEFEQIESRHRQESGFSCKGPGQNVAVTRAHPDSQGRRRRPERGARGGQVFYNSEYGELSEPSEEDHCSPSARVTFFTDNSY
Serine/threonine-protein kinase B-raf (Homo sapiens), sequence (P15056 whole entry, the tested form may be a part): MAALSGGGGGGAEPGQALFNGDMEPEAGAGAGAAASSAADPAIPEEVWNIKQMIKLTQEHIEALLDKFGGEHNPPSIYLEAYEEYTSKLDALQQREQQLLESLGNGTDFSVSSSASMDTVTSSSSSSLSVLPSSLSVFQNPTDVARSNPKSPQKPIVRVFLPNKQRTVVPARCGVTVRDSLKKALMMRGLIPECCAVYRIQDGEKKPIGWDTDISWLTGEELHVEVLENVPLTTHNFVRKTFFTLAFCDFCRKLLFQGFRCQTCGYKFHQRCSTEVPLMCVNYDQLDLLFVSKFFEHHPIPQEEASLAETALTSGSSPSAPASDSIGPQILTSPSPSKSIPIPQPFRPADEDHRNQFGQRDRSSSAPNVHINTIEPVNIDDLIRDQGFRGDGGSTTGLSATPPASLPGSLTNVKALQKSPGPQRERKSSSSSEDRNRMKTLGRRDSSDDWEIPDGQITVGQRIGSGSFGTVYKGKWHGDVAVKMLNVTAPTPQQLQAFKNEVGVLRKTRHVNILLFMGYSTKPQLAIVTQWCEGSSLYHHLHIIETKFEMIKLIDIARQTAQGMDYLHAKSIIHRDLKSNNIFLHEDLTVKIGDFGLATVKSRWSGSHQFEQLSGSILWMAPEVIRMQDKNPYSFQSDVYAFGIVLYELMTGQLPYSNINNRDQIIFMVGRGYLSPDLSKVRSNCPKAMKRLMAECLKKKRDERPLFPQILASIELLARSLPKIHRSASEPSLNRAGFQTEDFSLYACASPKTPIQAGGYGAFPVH

Nc1nccc(Oc2ccc3c(C(=O)Nc4ccc(F)c(C(F)(F)F)c4)cccc3c2)n1
IC50 [1]: 177 nM
IC50 [2]: 223 nM
Activity [3]: Non-Toxic
IC50 (BaF3 [4]): 8200 nM
IC50 (BaF3 [5]): 8900 nM
Activity (B16-BL6 [6]): Active
IC50 (BaF3 [7]): > 10000 nM
half-life [8]: 4.5 h
bioavailability [9]: 9%
Activity (Mus musculus [10]): Active
Activity (Mus musculus [11]): Active
inhibition in vivo at 3 mg/kg (B16-BL6 [12]): 71%
inhibition in vivo at 3 mg/kg (B16-BL6 [13]): 54%
Activity [14]: Non-Toxic
T/C (B16-BL6 [15]): 0.1
T/C (B16-BL6 [16]): 0.13

Nc1nccc(Oc2ccc3c(C(=O)Nc4cccc(C(F)(F)F)c4)cccc3c2)n1
IC50 [1]: 420 nM
IC50 [2]: 820 nM
inhibition [17]: Active
inhibition [18]: Active
Activity [3]: Non-Toxic
IC50 [19]: > 500 nM
IC50 [20]: > 500 nM
IC50 (BaF3 [4]): > 10000 nM
IC50 (BaF3 [5]): > 10000 nM
Activity (B16-BL6 [6]): Active
IC50 (BaF3 [7]): > 10000 nM
inhibition in vivo at 3 mg/kg (B16-BL6 [12]): 71%
inhibition in vivo at 3 mg/kg (B16-BL6 [13]): 54%
Activity [14]: Non-Toxic
T/C (B16-BL6 [15]): 0.46
T/C (B16-BL6 [16]): 0.29

O=C(Nc1cccc(C(F)(F)F)c1)c1cccc2cc(Oc3cc(CO)ncn3)ccc12 [BFH-772]
IC50 [1]: 1100 nM
IC50 [2]: 1700 nM
inhibition [17]: Active
inhibition [18]: Active
Activity [3]: Non-Toxic
IC50 [19]: > 500 nM
IC50 [20]: > 500 nM
IC50 (BaF3 [4]): > 10000 nM
IC50 (BaF3 [5]): 7200 nM
IC50 (BaF3 [7]): > 10000 nM
Activity (Mus musculus [10]): Active
Activity (Mus musculus [11]): Active
inhibition in vivo at 3 mg/kg (B16-BL6 [12]): 71%
inhibition in vivo at 3 mg/kg (B16-BL6 [13]): 54%
Activity [14]: Non-Toxic
T/C (B16-BL6 [15]): 0.26
T/C (B16-BL6 [16]): 0.17

Nc1cc(Oc2ccc3c(C(=O)Nc4ccc(F)c(C(F)(F)F)c4)cccc3c2)ncn1
IC50 [1]: 235 nM
IC50 [2]: 333 nM
Activity [3]: Non-Toxic
IC50 (BaF3 [4]): 4780 nM
IC50 (BaF3 [5]): > 10000 nM
IC50 (BaF3 [7]): > 10000 nM
bioavailability [9]: 9%
inhibition in vivo at 3 mg/kg (B16-BL6 [12]): 71%
inhibition in vivo at 3 mg/kg (B16-BL6 [13]): 54%
Activity [14]: Non-Toxic
T/C (B16-BL6 [15]): 0.34
T/C (B16-BL6 [16]): 0.04

Nc1cc(Oc2ccc3c(C(=O)Nc4cccc(C(F)(F)F)c4)cccc3c2)ncn1
IC50 [1]: 50 nM
IC50 [2]: 81 nM
Activity [3]: Non-Toxic
IC50 (BaF3 [4]): 5650 nM
IC50 (BaF3 [5]): > 10000 nM
IC50 (BaF3 [7]): > 10000 nM
half-life [8]: 10.1 h
bioavailability [9]: 5%
inhibition in vivo at 3 mg/kg (B16-BL6 [12]): 71%
inhibition in vivo at 3 mg/kg (B16-BL6 [13]): 54%
Activity [14]: Non-Toxic
T/C (B16-BL6 [15]): 0.22
T/C (B16-BL6 [16]): 0.04
